The source made the active and inactive calls. The rule behind the calls is not given here.
What was measured:
[1] = system: Radical scavenging activity; assay: Antioxidant activity assessed as reduction of DPPH radical scavenging activity at 0.1 mM; assay type: functional; parameters: scale not given: the % may be the effect or the level left
How it was run: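 DPPH reduction in ethanol. Test compound and DPPH both 0.1 mM final, preincubated 5 min at 37 °C, absorbance read at 520 nm. Reduction percentage = 100[(A0 − Ac)/A0], with A0 the untreated DPPH absorbance.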

SH-SY5Y [2] = assay: Neuroprotective activity against human SH-SY5Y cells assessed as inhibition of H2O2-induced cellular damage at 10 uM dosed 1 hr prior to H2O2 challenge after 24 hrs relative to control; assay type: functional; parameters: scale not given: the % may be the effect or the level left
How it was run: (§1)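 SH-SY5Y cells (passages 3-16, MEM with 10% FBS, 37 °C, 5% CO2) seeded at 10^4 cells/well. Pretreated with compound at 10 µM for 1 h, then 100 µM H2O2 for 24 h; NAC 5 mM as positive control. Viability from LDH released into the medium. Difference relative to H2O2-only cells, normalized; neuroprotection computed from basal values. Triplicate, mean ± SD.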

[3] = Antioxidant activity assessed as peroxyl free radical scavenging activity by ORAC-fluorescence assay relative to alpha-phenyl-N-tert-butylnitrone; assay type: functional
How it was run: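 Peroxyl scavenging by fluorescein ORAC at 60 °C in 75 mM phosphate buffer pH 7.4. Compounds at 10-1000 µM final with fluorescein 70 nM final; 30 s preincubation, then AAPH 12 mM final. Fluorescence (ex 490/em 515) read every minute for 12 min. Net AUC versus blank regressed on concentration and expressed as µmol PBN equivalents per µmol sample. Duplicates, at least three independent assays.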

SH-SY5Y [4] = assay: Neuroprotective activity against human SH-SY5Y cells assessed as inhibition of H2O2-induced cellular damage at 10 uM after 24 hrs relative to control; assay type: functional; parameters: scale not given: the % may be the effect or the level left; how it was run: as §1
J774 [5] = assay: Cytotoxicity against mouse J774 cells after 48 hrs by MTT assay; assay type: cell-based; conditions: J774, 48 h
How it was run: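 J774 murine macrophages seeded at 1 × 10^5 cells/well and left 48 h at 37 °C in 5% CO2 to attach. Exposed to compounds at 50-500 µM for 48 h. MTT 0.2 mg/mL final for 3 h, formazan dissolved in DMSO, absorbance at 560 nm. IC50 is the concentration reducing control absorbance by 50%, averaged over two experiments.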

[6] = Permeability across porcine brain lipid coated polyvinylidene fluoride membrane by PAMPA; assay type: ADME; conditions: pig, read-out: permeability
How it was run: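 PAMPA-BBB assay. Filter of the donor plate (PVDF, 0.45 µm) coated with porcine brain lipid in dodecane (20 mg/mL). Compounds at 1 mg/mL in PBS/ethanol (9:1), filtered, placed in donor wells; acceptor wells held PBS/ethanol (9:1). Sandwich left 120 min at 25 °C, acceptor concentration measured by UV. Four wells per sample, at least three runs, mean ± SD.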

J774 [7] = assay: Cytotoxicity against mouse J774 cells at 10 uM after 48 hrs by MTT assay; assay type: cell-based; conditions: j774, 48 h
Homo sapiens = organism: Homo sapiens; assay: Neuroprotective activity against oxidative stress-induced cell death in human neuroblastoma cells; assay type: functional, cell-based
[8] = system: Radical scavenging activity; assay: Antioxidant activity assessed as reduction of DPPH radical scavenging activity at 10 mM; assay type: functional; parameters: scale not given: the % may be the effect or the level left
SH-SY5Y [9] = assay: Neuroprotective activity against human SH-SY5Y cells assessed as inhibition of H2O2-induced cellular damage at 1 uM dosed 1 hr prior to H2O2 challenge after 24 hrs relative to control; assay type: functional; parameters: scale not given: the % may be the effect or the level left
How it was run: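 SH-SY5Y neuroblastoma cells given compound at 1 µM 1 h before a 100 µM H2O2 challenge and then incubated 24 h. Viability measured as LDH activity and compared with H2O2-only cells; NAC 5 mM used as positive control. Three independent experiments, mean ± SD.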

COc1ccc(-c2nsc(/C=[N+](\[O-])C(C)(C)C)n2)cc1 gave an Activity [1] of 10%, an Activity (SH-SY5Y [2]) of 46% and a PBN equivalents [3] of 7. The Activity (SH-SY5Y [4]) was 25%, the IC50 (J774 [5]) was > 400 µM and the Papp [6] was 12.5 ×10⁻⁶ cm/s. For the same molecule, the Activity (J774 [7]) was “Non-toxic”.
For Cc1nnsc1/C=[N+](\[O-])C(C)(C)C, the Activity [1] was 0%, the Activity (Homo sapiens) was “inactive” and the Activity (SH-SY5Y [4]) was 0%. The IC50 (J774 [5]) was > 400 µM and the Activity (J774 [7]) was “Non-toxic”.
For CC(C)(C)/[N+]([O-])=C/c1nc(-c2ccc(Cl)cc2)ns1, the Activity [1] was 0%, the Activity (SH-SY5Y [2]) was 34% and the PBN equivalents [3] was 1.5. For the same molecule, the Activity (SH-SY5Y [4]) was 19.1%, the IC50 (J774 [5]) was 200 µM and the Activity (J774 [7]) was “Non-toxic”.
Molecule [O-]/[N+](=C\c1nc(-c2ccccc2)ns1)C1CCCCC1 has an Activity [1] of 11%, an Activity (SH-SY5Y [2]) of 43% and a PBN equivalents [3] of 4.6. For the same molecule, the Activity (SH-SY5Y [4]) was 23.6%, the IC50 (J774 [5]) was 100 µM and the Activity (J774 [7]) was “Non-toxic”.
For CC(C)(C)/[N+]([O-])=C/c1ccccc1, the Activity [1] was 0%, the Activity (SH-SY5Y [2]) was 37% and the PBN equivalents [3] was 1. The Activity (SH-SY5Y [4]) was 20.6%, the IC50 (J774 [5]) was > 400 µM and the Activity [8] was 20%.
For Cc1c(/C=[N+](\[O-])C(C)(C)C)no[n+]1[O-], the Activity [1] was 8%, the Activity (SH-SY5Y [2]) was 42% and the PBN equivalents [3] was 2.5. For the same molecule, the Activity (SH-SY5Y [4]) was 23%, the IC50 (J774 [5]) was > 400 µM and the Activity (J774 [7]) was “Non-toxic”.
In the case of [O-]/[N+](=C\c1nc(-c2ccccc2)ns1)Cc1ccccc1, the Activity [1] is reported as 0%, the Activity (SH-SY5Y [2]) is reported as 33% and the PBN equivalents [3] is reported as 3.5. The Activity (SH-SY5Y [4]) was 18.1%, the IC50 (J774 [5]) was 240 µM and the Activity (J774 [7]) was “Non-toxic”.
CC(C)(C)/[N+]([O-])=C/c1ccc2no[n+]([O-])c2c1 showed an Activity [1] of 17%, an Activity (SH-SY5Y [2]) of 24% and a PBN equivalents [3] of 16.5. For the same molecule, the Activity (SH-SY5Y [4]) was 13.4%, the IC50 (J774 [5]) was 150 µM and the Activity (J774 [7]) was “Non-toxic”.
In the case of CC(C)(C)/[N+]([O-])=C/c1nsc(-c2ccccc2)n1, the Activity [1] is reported as 41%, the Activity (SH-SY5Y [2]) is reported as 36% and the PBN equivalents [3] is reported as 2. The Activity (SH-SY5Y [4]) was 20%, the IC50 (J774 [5]) was > 400 µM and the Activity (J774 [7]) was “Non-toxic”.
In the case of CCOC(=O)c1snnc1/C=[N+](\[O-])C(C)(C)C, the Activity [1] is reported as 0%, the Activity (Homo sapiens) is reported as “inactive” and the Activity (SH-SY5Y [4]) is reported as 0%. For the same molecule, the IC50 (J774 [5]) was > 400 µM and the Activity (J774 [7]) was “Non-toxic”.
Molecule CC(C)(C)/[N+]([O-])=C/c1nc(-c2ccccc2)ns1 has an Activity [1] of 0%, an Activity (SH-SY5Y [2]) of 38% and a PBN equivalents [3] of 5.5. The Activity (SH-SY5Y [4]) was 20.7%, the IC50 (J774 [5]) was > 400 µM and the Activity (J774 [7]) was “Non-toxic”.
With CC(C)(C)/[N+]([O-])=C/c1c(-c2ccccc2)no[n+]1[O-] the Activity [1] was 0%, the Activity (Homo sapiens) was “inactive” and the PBN equivalents [3] was 6. For the same molecule, the Activity (SH-SY5Y [4]) was 0%, the IC50 (J774 [5]) was 100 µM and the Activity (J774 [7]) was “Non-toxic”.
CC(C)(C)c1cc(-c2nsc(/C=[N+](\[O-])C(C)(C)C)n2)cc(C(C)(C)C)c1O showed an Activity [1] of 40%, an Activity (SH-SY5Y [2]) of 46% and a PBN equivalents [3] of 6. For the same molecule, the Activity (SH-SY5Y [4]) was 25.2%, the IC50 (J774 [5]) was > 400 µM and the Papp [6] was 4.5 ×10⁻⁶ cm/s. The Activity (J774 [7]) was “Non-toxic” and the Activity (SH-SY5Y [9]) was 20%.
